In ChEMBL document CHEMBL4602702, “Red-Emitting Dibenzodiazepinone Derivatives as Fluorescent Dualsteric Probes for the Muscarinic Acetylcholine M2 Receptor” (J Med Chem, 2020):

Key:
Type in all cases: cell-based
[1] = target: T1, Muscarinic acetylcholine receptor M2 (Homo sapiens, UniProt P08172); test: Displacement of [3H]-NMS from human muscarinic M2 receptor stably expressed in CHO-K9 cells by radioligand competitive binding assay
T1 sequence (P08172 whole entry): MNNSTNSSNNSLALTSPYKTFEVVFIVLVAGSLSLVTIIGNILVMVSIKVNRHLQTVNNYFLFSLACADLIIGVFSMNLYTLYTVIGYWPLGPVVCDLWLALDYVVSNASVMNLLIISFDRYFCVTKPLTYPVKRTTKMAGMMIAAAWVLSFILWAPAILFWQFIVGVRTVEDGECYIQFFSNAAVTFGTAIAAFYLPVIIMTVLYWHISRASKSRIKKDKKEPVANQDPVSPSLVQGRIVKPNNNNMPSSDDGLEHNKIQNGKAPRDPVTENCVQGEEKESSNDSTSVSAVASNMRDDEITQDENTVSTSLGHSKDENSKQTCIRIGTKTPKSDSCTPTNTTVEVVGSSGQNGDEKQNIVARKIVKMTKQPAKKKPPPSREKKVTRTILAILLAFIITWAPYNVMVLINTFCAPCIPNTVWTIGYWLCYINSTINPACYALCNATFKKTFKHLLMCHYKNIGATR
How it was run: (§1)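 Equilibrium competition binding at live CHO-hMxR cells with [3H]NMS at M1 0.2, M2 0.2, M3 0.2, M4 0.1, M5 0.3 nM. […] Four-parameter logistic fit converted to pKi; at least three experiments in triplicate (some two).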

[2] = target: T1, Muscarinic acetylcholine receptor M2; test: Displacement of 4-(2-((1E,3E)-5-((E)-3,3-Dimethyl-1-(6-oxo-6-((2-(3-(1-(4-(1-(2-oxo-2-(11-oxo-10,11-dihydro-5H-dibenzo[b,e][1,4]diazepin-5-yl)ethyl)piperidin-4-yl)butyl)-1H-imidazol-4-yl)propanamido)ethyl)-amino)hexyl)-5-sulfoindolin-2-ylidene)penta-1,3-dien-1-yl)-3,3-dimethyl-3H-indol-1-ium-1-yl)butane-1-sulfonateHydrotrifluoroacetate fluorescent tracer from human muscarinic M2 receptor expressed in […] cells measured after 60 mins by Hoechst H33342 dye based confocal plate reader assay
[3] = target: T1, Muscarinic acetylcholine receptor M2; test: Displacement of 4-(2-((1E,3E)-5-((E)-1-(6-((3,5-Bis((2-(3-(1-(4-(1-(2-oxo-2-(11-oxo-10,11-dihydro-5H-dibenzo[b,e][1,4]diazepin-5-yl)ethyl)piperidin-4-yl)butyl)-1H-imidazol-4-yl)propanamido)ethyl)carbamoyl)benzyl)amino)-6-oxohexyl)-3,3-dimethyl-5-sulfoindolin-2-ylidene)penta-1,3-dien-1-yl)-3,3-dimethyl-3H-indol-1-ium-1-yl)butane-1-sulfonate Tris(hydrotrifluoroacetate) fluorescent tracer from human muscarinic M2 receptor expressed in […] cells measured after 60 mins by Hoechst H33342 dye based confocal plate reader assay
[4] = target: T2, Muscarinic acetylcholine receptor M1 (Homo sapiens, UniProt P11229); test: Displacement of [3H]-NMS from human muscarinic M1 receptor stably expressed in CHO-K9 cells by radioligand competitive binding assay; how it was run: as §1
T2 sequence (P11229 whole entry): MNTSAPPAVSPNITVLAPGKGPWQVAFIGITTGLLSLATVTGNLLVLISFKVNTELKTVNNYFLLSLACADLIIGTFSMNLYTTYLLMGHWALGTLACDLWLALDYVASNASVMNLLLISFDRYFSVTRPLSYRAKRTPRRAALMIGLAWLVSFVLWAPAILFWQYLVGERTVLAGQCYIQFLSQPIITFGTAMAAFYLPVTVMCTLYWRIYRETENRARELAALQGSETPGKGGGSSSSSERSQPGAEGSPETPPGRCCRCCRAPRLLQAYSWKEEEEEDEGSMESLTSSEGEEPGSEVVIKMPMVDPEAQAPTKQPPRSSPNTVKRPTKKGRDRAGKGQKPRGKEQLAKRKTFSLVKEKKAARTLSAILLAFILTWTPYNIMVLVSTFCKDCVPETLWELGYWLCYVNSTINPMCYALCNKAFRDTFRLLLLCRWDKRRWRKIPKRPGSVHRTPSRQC

[5] = target: Muscarinic acetylcholine receptor M3 (Homo sapiens, UniProt P20309); test: Displacement of [3H]-NMS from human muscarinic M3 receptor stably expressed in CHO-K9 cells by radioligand competitive binding assay; how it was run: as §1
[6] = target: T3, Muscarinic acetylcholine receptor M4 (Homo sapiens, UniProt P08173); test: Displacement of [3H]-NMS from human muscarinic M4 receptor stably expressed in CHO-K9 cells by radioligand competitive binding assay; how it was run: as §1
T3 sequence (P08173 whole entry): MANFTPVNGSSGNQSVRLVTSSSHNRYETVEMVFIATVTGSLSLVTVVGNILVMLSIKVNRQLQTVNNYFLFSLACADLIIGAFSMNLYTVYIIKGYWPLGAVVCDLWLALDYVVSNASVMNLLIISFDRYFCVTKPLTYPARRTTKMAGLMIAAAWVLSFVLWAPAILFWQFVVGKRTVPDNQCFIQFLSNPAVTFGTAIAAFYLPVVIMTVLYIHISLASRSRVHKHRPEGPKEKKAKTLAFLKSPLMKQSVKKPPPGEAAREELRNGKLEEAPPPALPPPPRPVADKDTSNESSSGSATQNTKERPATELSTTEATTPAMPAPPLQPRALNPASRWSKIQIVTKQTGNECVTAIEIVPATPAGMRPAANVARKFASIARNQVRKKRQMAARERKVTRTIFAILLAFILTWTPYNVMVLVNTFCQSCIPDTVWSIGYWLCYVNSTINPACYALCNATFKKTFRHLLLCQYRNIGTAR

[7] = target: T4, Muscarinic acetylcholine receptor M5 (Homo sapiens, UniProt P08912); test: Displacement of [3H]-NMS from human muscarinic M5 receptor stably expressed in CHO-K9 cells by radioligand competitive binding assay; how it was run: as §1
T4 sequence (P08912 whole entry): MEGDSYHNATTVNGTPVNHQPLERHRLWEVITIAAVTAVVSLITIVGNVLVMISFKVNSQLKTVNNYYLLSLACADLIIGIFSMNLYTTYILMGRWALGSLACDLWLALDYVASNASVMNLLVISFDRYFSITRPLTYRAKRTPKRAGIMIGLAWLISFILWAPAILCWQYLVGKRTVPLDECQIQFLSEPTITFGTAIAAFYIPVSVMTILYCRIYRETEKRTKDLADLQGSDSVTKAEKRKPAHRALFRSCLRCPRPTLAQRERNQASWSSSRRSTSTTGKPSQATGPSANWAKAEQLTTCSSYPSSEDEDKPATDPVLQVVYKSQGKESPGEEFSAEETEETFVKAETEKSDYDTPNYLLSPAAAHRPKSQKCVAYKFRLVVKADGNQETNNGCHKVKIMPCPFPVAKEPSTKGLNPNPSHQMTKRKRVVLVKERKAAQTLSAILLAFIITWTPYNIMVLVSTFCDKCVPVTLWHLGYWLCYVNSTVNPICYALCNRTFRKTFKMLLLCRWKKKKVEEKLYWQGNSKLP

Sequence of Muscarinic acetylcholine receptor M3 (P20309 whole entry): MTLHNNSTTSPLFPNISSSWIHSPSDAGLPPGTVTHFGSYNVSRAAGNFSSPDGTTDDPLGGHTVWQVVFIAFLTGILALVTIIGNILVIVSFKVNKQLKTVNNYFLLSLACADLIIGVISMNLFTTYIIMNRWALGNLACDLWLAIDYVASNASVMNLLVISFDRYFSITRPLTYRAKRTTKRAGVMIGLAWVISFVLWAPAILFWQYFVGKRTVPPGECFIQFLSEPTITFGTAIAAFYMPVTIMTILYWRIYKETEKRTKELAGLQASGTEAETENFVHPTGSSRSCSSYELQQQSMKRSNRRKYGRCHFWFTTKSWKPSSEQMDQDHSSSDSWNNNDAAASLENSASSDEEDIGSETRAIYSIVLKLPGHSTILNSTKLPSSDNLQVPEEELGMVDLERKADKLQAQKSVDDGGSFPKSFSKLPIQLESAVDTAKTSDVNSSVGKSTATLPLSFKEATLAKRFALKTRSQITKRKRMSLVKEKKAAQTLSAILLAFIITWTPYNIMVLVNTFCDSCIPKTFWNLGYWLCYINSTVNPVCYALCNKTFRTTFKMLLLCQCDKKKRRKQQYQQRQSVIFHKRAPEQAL

Row | SMILES | Ki [1] [nM] | Ki [2] [nM] | Ki [3] [nM] | Ki [4] [nM] | Ki [5] [nM] | Ki [6] [nM] | Ki [7] [nM]
1 | CCC(=O)NCc1cc(C(=O)NCCNC(=O)CCc2cn(CCCCC3CCN(CC(=O)N4c5ccccc5NC(=O)c5ccccc54)CC3)cn2)cc(C(=O)NCCNC(=O)CCc2cn(CCCCC3CCN(CC(=O)N4c5ccccc5NC(=O)c5ccccc54)CC3)cn2)c1 |  | 0.355 | 0.525 |  |  |  | 
2 | CC1(C)C(/C=C/C=C/C=C2/N(CCCCCC(=O)NCCCCC3CCN(CC(=O)N4c5ccccc5NC(=O)c5ccccc54)CC3)c3ccccc3C2(C)C)=[N+](CCCCS(=O)(=O)[O-])c2ccccc21 | 141 |  |  | 347 | 871 | 200 | 871
3 | C[N+]1=C(/C=C/C=C/C=C2/N(CCCCCC(=O)NCCCCC3CCN(CC(=O)N4c5ccccc5NC(=O)c5ccccc54)CC3)c3ccccc3C2(C)C)C(C)(C)c2ccccc21 | 53.7 |  |  | 120 | 631 | 67.6 | 288
4 | Cc1cc(/C=C/C=C/c2ccc(N(C)C)cc2)cc(C)[n+]1CCN1CCN(CCCCC2CCN(CC(=O)N3c4ccccc4NC(=O)c4ccccc43)CC2)CC1 | 3.02 |  |  | 13.8 | 148 | 9.55 | 389

More lines, in order of falling Ki [1], values ahead:

Row | Ki [1] [nM] | Ki [2] [nM] | Ki [3] [nM] | Ki [4] [nM] | Ki [5] [nM] | Ki [6] [nM] | Ki [7] [nM] | SMILES
5 | 1.41 |  |  |  |  |  |  | CC1(C)C(/C=C/C=C/C=C2/N(CCCCCC(=O)NCc3cc(C(=O)NCCNC(=O)CCc4cn(CCCCC5CCN(CC(=O)N6c7ccccc7NC(=O)c7ccccc76)CC5)cn4)cc(C(=O)NCCNC(=O)CCc4cn(CCCCC5CCN(CC(=O)N6c7ccccc7NC(=O)c7ccccc76)CC5)cn4)c3)c3ccccc3C2(C)C)=[N+](CCCCS(=O)(=O)[O-])c2ccccc21
6 | 0.933 |  |  |  |  |  |  | CC1(C)C(/C=C/C=C/C=C2/N(CCCCCC(=O)NCCNC(=O)CCc3cn(CCCCC4CCN(CC(=O)N5c6ccccc6NC(=O)c6ccccc65)CC4)cn3)c3ccccc3C2(C)C)=[N+](CCCCS(=O)(=O)[O-])c2ccccc21
7 | 0.269 |  |  |  |  |  |  | NCc1cc(C(=O)NCCNC(=O)CCc2cn(CCCCC3CCN(CC(=O)N4c5ccccc5NC(=O)c5ccccc54)CC3)cn2)cc(C(=O)NCCNC(=O)CCc2cn(CCCCC3CCN(CC(=O)N4c5ccccc5NC(=O)c5ccccc54)CC3)cn2)c1
